Legend:
[1] = molecular target: GABA-A receptor; alpha-2/beta-3/gamma-2 (Homo sapiens) (UniProt P18507+P28472+P47869); assay: Modulatory effect on coapplication with GABA at human Gamma-aminobutyric acid A receptor alpha-2-beta-3-gamma-2 expressed inXenopus oocytes; assay type: cell-based; conditions: Oocyte
In short: (§1)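 Two-electrode voltage clamp of Xenopus oocytes transiently expressing human α1, α2 or α3 β3γ2S receptors. Test compound is co-applied with GABA at its EC20 (GABA range 4-30 µM). Result is the % change in GABA current, mean (SEM), n = 3-7, at the stated test compound concentration (µM).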

[2] = molecular target: T1, GABA-A receptor; alpha-1/beta-3/gamma-2 (Homo sapiens, UniProt P14867+P18507+P28472); assay: Inhibition of [3H]Ro-151788 binding to human GABA A receptor (alpha-1-beta-3-gamma-2) stably expressed in L(tk-) cells.; assay type: cell-based
T1 sequence (P14867 whole entry): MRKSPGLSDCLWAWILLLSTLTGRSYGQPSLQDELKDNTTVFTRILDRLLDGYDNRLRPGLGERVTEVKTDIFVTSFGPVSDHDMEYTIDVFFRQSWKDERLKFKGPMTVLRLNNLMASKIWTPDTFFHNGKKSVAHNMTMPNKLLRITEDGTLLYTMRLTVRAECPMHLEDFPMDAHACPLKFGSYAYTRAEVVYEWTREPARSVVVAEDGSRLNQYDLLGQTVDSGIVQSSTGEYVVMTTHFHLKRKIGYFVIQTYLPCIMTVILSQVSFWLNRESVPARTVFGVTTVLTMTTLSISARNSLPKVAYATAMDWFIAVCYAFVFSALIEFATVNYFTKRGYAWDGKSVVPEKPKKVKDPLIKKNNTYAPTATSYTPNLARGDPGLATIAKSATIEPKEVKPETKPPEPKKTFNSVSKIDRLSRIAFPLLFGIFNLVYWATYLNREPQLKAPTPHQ
T1 sequence (P18507 whole entry): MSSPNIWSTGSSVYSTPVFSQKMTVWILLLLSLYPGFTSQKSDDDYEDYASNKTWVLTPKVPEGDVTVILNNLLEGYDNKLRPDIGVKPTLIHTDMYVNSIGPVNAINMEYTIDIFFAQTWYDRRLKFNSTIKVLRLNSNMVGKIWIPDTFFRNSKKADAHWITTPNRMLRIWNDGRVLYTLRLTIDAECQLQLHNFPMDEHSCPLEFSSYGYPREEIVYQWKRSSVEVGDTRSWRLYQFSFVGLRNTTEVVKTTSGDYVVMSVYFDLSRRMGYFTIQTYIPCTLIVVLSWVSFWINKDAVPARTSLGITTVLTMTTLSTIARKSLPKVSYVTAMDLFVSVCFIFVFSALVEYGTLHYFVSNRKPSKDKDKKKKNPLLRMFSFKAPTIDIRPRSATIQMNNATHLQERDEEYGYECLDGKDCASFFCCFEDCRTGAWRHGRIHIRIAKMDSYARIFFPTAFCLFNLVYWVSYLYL
T1 sequence (P28472 whole entry): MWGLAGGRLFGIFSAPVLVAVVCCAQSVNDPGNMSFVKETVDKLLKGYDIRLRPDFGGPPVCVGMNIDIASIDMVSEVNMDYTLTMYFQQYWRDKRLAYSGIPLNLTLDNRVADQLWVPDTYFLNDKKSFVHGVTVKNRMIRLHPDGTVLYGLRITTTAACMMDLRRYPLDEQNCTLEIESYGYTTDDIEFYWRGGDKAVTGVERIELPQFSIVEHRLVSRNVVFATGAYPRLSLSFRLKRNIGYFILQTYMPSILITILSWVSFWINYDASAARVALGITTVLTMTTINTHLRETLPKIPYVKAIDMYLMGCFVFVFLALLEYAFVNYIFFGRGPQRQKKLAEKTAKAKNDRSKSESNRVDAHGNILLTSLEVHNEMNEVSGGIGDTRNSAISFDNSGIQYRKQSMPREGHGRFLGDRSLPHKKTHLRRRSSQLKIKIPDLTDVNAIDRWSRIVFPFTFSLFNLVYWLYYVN

[3] = molecular target: GABA-A receptor; alpha-1/beta-3/gamma-2 (Homo sapiens) (UniProt P14867+P18507+P28472); assay: Modulatory effect on coapplication with GABA at human Gamma-aminobutyric acid A receptor alpha-1-beta-3-gamma-2 in Xenopus oocyte.; in short: as §1
[4] = molecular target: T2, GABA-A receptor; alpha-3/beta-3/gamma-2 (Homo sapiens, UniProt P18507+P28472+P34903); assay: Binding affinity by displacement of [3H]Ro-151788 from recombinant human gamma-aminobutyric-acid A receptor alpha3,beta3,gamma2 stably expressed in L cells; assay type: cell-based
T2 sequence (P18507 whole entry): T1 sequence (P18507 whole entry)
T2 sequence (P28472 whole entry): T1 sequence (P28472 whole entry)
T2 sequence (P34903 whole entry): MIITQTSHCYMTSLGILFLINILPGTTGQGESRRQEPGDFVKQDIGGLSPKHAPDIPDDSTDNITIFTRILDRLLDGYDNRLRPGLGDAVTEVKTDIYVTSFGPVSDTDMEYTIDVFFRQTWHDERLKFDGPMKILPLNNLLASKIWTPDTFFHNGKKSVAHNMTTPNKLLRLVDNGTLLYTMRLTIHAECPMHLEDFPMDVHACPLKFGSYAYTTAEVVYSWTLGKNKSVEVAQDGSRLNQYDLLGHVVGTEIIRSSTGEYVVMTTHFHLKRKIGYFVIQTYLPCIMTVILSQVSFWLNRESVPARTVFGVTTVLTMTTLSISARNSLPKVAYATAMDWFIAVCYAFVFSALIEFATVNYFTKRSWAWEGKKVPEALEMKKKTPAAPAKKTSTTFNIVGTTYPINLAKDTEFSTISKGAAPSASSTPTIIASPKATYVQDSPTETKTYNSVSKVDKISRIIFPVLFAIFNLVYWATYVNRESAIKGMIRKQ
In short: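 Competition binding against [3H]Ro15-1788 on cloned human α1/α2/α3/α5 β3γ2S receptors stably expressed in L(tk-) cells. Six to eight test concentrations spaced in half-log steps. Ki given as mean (SEM), n = 3-5, reported to two significant figures.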

[5] = molecular target: GABA-A receptor; alpha-3/beta-3/gamma-2 (Homo sapiens) (UniProt P18507+P28472+P34903); assay: Modulatory effect on coapplication with GABA at human Gamma-aminobutyric acid A receptor alpha-3-beta-3-gamma-2 in Xenopus oocytes.; assay type: cell-based; conditions: Oocyte; in short: as §1

percent modulation of GABA EC20 response [1] [%] | Ki [2] [nM] | percent modulation of GABA EC20 response [3] [%] | Ki [4] [nM] | percent modulation of GABA EC20 response [5] [%] | SMILES
33 | 17 | 7 | 4.1 | 34 | COc1ccc(-c2cc(-c3nc(C)cs3)c(=O)n(C)c2-c2ccnnc2)cc1
80 | 17 | 7 | 3.4 | 43 | COc1ccc(-c2cc(-c3nc(C)cs3)c(=O)n(C)c2-c2ccncc2)cc1

From ChEMBL document CHEMBL1136055, “3-Heteroaryl-2-pyridones: benzodiazepine site ligands with functional delectivity for alpha 2/alpha 3-subtypes of human GABA(A) receptor-ion channels” (J Med Chem, 2002)
